Laboratory results as given in ChEMBL document CHEMBL5329223, “Newly synthesized 6-substituted piperazine/phenyl-9-cyclopentyl containing purine nucleobase analogs act as potent anticancer agents and induce apoptosis via inhibiting Src in hepatocellular carcinoma cells” (RSC Med Chem, 2023).
Calls of active or inactive are those of the source. The calls are words filed in the database; no cut-off is given here.

Assays:
[1] = tested on: MCF7; assay: Cytotoxicity against human MCF7 cells assessed as cell growth inhibition incubated for 72 hrs by SRB assay; format: functional, cell-based; details: MCF7, 72 h
In short: (§1)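 Cells seeded at 1000–3000 per well, treated after 24 h with 2.5–40 μM (40, 20, 10, 5, 2.5 μM) for 72 h, in duplicate or triplicate; DMSO negative control. Fixed with 10% TCA 1 h at 4 °C, stained with 0.4% SRB in 1% acetic acid, dye solubilized in 10 mM TBS, A515 read; OD normalized to DMSO control, IC50 from growth-inhibition curves.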

[2] = tested on: Mahlavu; assay: Upregulation of intracellular ATP level in human Mahlavu cells at 5 uM incubated for 72 hrs by Kinase Glo assay; format: functional, cell-based
In short: (§2)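 Huh7 and Mahlavu cells grown 24 h, then treated with 5 μM for 72 h. Lysates protein-normalized by Bradford; ATP read by Kinase-Glo Plus luminescence per kit protocol. Staurosporine positive control, DMSO negative control.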

[3] = tested on: Huh-7; assay: Upregulation of intracellular ATP level in human Huh-7 cells at 5 uM incubated for 72 hrs by Kinase Glo assay; format: functional, cell-based; in short: as §2
[4] = tested on: PLC; assay: Cytotoxicity against human PLC cells assessed as cell growth inhibition incubated for 72 hrs by SRB assay; format: functional, cell-based; in short: as §1
[5] = tested on: Huh-7; assay: Induction of morphological changes in human Huh-7 cells assessed as horseshoe-like condensed nuclei at 5 uM incubated for 72 hrs by Hoechst 33258 dye based microscopy; format: functional, cell-based
In short: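 Huh7 cells on coverslips (50 000 per well) given 5 μM or DMSO 24 h after seeding for 72 h; permeabilized with ice-cold methanol 10 min, Hoechst 33258 stain 5 min in the dark, imaged by fluorescence microscopy with 40× objective.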

[6] = tested on: Hep 3B2; assay: Cytotoxicity against human Hep3B cells assessed as cell growth inhibition incubated for 72 hrs by SRB assay; format: functional, cell-based; in short: as §1
[7] = tested on: Huh-7; assay: Cytotoxicity against human Huh-7 cells assessed as cell growth inhibition at 0.625 to 5 uM measured upto 72 hrs by RT-CES analysis; format: functional, cell-based; details: dose 0.625-5 µM
In short: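 Huh7 cells, 2000 per well, treated 24 h after seeding alongside DMSO control; cell index from impedance recorded every 30 min; plots for each concentration normalized to DMSO-treated cells.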

[8] = tested on: SNU-449; assay: Cytotoxicity against human SNU-449 cells assessed as cell growth inhibition incubated for 72 hrs by SRB assay; format: functional, cell-based; details: SNU-449, 72 h; in short: as §1
[9] = tested on: SNU-423; assay: Cytotoxicity against human SNU-423 cells assessed as cell growth inhibition incubated for 72 hrs by SRB assay; format: functional, cell-based; details: SNU-423, 72 h; in short: as §1
[10] = tested on: Huh-7; assay: Cytotoxicity against human Huh-7 cells assessed as cell growth inhibition incubated for 72 hrs by SRB assay; format: functional, cell-based; details: Huh-7, 72 h; in short: as §1
[11] = tested on: SNU-387; assay: Cytotoxicity against human SNU-387 cells assessed as cell growth inhibition incubated for 72 hrs by SRB assay; format: functional, cell-based; details: SNU-387, 72 h; in short: as §1
[12] = tested on: HCT-116; assay: Cytotoxicity against human HCT-116 cells assessed as cell growth inhibition incubated for 72 hrs by SRB assay; format: functional, cell-based; details: HCT-116, 72 h; in short: as §1
[13] = Cytotoxicity against human FOCUS cells assessed as cell growth inhibition incubated for 72 hrs by SRB assay; format: functional, cell-based; in short: as §1
[14] = tested on: SNU-475; assay: Cytotoxicity against human SNU-475 cells assessed as cell growth inhibition incubated for 72 hrs by SRB assay; format: functional, cell-based; details: SNU-475, 72 h; in short: as §1
[15] = tested on: SNU-182; assay: Cytotoxicity against human SNU-182 cells assessed as cell growth inhibition incubated for 72 hrs by SRB assay; format: functional, cell-based; details: SNU-182, 72 h; in short: as §1
[16] = biological target: Proto-oncogene tyrosine-protein kinase Src (Homo sapiens) (UniProt P12931); assay: Inhibition of Src activation in human Huh-7 cells assessed as decrease in phosphorylated Src level at 5 uM incubated for 72 hrs by Western blot analysis; format: cell-based
Proto-oncogene tyrosine-protein kinase Src (Homo sapiens), sequence (P12931 2-536 limits assumed): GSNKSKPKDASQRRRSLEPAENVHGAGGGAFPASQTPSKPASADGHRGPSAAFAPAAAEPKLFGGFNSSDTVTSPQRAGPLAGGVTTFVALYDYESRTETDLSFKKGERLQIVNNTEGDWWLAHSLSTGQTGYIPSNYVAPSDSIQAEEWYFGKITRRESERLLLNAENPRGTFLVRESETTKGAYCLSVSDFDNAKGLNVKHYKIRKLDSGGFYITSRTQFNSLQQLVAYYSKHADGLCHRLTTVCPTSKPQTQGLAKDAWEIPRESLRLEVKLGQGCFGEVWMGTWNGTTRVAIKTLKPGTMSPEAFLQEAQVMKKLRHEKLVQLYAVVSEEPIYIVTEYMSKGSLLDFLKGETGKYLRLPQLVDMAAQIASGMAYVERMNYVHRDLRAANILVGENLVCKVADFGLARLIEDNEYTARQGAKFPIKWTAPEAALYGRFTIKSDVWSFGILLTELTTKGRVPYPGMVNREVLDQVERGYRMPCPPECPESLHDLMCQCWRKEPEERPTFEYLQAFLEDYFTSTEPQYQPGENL
In short: (§3)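 Huh7 cells (300 000 per dish) treated 24 h after seeding with 5 μM or DMSO for 72 h. Immunoblot for PARP-1, phospho-Src Tyr416, Src, Rb, phospho-Rb Ser807/811, Cdk2; calnexin and actin as loading controls.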

[17] = tested on: Mahlavu; assay: Cytotoxicity against human Mahlavu cells assessed as cell growth inhibition incubated for 72 hrs by SRB assay; format: functional, cell-based; in short: as §1
[18] = tested on: SNU-398; assay: Cytotoxicity against human SNU-398 cells assessed as cell growth inhibition incubated for 72 hrs by SRB assay; format: functional, cell-based; details: SNU-398, 72 h; in short: as §1
[19] = tested on: Huh-7; assay: Induction of cell cycle arrest in human Huh-7 cells assessed as increase in accumulation of cells at subG1 phase at 5 uM incubated for 72 hrs by PI staining based flow cytometry; format: functional
In short: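 Huh7 and Mahlavu cells serum-starved 24 h to synchronize, then given 5 μM or DMSO in fresh growth medium for 72 h. Trypsinized, fixed in ice-cold 70% ethanol at least 3 h at −20 °C, PI-stained with a cell cycle kit, analyzed by flow cytometry for SubG1.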

[20] = tested on: HepG2; assay: Cytotoxicity against human HepG2 cells assessed as cell growth inhibition incubated for 72 hrs by SRB assay; format: functional, cell-based; details: HepG2, 72 h; in short: as §1
[21] = tested on: Huh-7; assay: Induction of apoptosis in human Huh-7 cells assessed as increase in PARP-1 cleavage at 5 uM incubated for 72 hrs by Western blot analysis; format: functional, cell-based; in short: as §3
[22] = biological target: T1, Discoidin domain-containing receptor 2 (Homo sapiens) (UniProt Q16832); assay: Inhibition of human DDR2 at 10 uM by Kinomescan profiling analysis relative to control
T1 sequence (whole entry): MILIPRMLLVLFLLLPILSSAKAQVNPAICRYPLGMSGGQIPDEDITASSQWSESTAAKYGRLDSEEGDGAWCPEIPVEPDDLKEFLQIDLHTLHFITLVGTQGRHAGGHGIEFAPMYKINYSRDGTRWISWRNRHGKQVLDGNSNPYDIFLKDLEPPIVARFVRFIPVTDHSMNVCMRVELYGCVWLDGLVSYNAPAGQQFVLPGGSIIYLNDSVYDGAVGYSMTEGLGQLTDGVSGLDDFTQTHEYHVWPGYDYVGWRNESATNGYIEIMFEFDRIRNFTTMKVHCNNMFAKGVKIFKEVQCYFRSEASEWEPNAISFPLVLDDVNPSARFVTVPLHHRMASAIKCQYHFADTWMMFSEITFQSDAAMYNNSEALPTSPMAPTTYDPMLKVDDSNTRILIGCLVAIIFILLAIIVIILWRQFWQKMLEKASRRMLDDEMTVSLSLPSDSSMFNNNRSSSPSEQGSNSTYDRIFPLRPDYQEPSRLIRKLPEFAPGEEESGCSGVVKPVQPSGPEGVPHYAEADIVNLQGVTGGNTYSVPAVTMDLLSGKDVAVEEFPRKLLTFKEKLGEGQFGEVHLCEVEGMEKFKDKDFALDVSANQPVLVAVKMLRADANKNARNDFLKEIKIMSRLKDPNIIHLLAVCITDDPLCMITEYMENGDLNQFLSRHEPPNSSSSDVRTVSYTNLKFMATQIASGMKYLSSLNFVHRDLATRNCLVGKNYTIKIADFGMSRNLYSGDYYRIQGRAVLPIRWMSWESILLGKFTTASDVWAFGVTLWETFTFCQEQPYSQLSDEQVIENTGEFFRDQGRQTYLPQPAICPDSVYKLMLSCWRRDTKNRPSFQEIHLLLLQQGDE
In short: (§4)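 Compounds in DMSO screened by KINOMEScan against a panel of human kinases for direct interaction, at 5000 nM or 10 000 nM depending on compound; scores calculated relative to DMSO negative control.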

[23] = biological target: Proto-oncogene tyrosine-protein kinase Src (Homo sapiens) (UniProt P12931); assay: Inhibition of Src activation in human Huh-7 cells assessed as decrease in phosphorylated Rb level at 5 uM incubated for 72 hrs by Western blot analysis; format: cell-based; in short: as §3
[24] = biological target: ALK tyrosine kinase receptor (Homo sapiens) (UniProt Q9UM73); assay: Inhibition of human ALK at 5 uM by Kinomescan profiling analysis relative to control; in short: as §4
ALK tyrosine kinase receptor (Homo sapiens), sequence (Q9UM73 19-1620 limits assumed): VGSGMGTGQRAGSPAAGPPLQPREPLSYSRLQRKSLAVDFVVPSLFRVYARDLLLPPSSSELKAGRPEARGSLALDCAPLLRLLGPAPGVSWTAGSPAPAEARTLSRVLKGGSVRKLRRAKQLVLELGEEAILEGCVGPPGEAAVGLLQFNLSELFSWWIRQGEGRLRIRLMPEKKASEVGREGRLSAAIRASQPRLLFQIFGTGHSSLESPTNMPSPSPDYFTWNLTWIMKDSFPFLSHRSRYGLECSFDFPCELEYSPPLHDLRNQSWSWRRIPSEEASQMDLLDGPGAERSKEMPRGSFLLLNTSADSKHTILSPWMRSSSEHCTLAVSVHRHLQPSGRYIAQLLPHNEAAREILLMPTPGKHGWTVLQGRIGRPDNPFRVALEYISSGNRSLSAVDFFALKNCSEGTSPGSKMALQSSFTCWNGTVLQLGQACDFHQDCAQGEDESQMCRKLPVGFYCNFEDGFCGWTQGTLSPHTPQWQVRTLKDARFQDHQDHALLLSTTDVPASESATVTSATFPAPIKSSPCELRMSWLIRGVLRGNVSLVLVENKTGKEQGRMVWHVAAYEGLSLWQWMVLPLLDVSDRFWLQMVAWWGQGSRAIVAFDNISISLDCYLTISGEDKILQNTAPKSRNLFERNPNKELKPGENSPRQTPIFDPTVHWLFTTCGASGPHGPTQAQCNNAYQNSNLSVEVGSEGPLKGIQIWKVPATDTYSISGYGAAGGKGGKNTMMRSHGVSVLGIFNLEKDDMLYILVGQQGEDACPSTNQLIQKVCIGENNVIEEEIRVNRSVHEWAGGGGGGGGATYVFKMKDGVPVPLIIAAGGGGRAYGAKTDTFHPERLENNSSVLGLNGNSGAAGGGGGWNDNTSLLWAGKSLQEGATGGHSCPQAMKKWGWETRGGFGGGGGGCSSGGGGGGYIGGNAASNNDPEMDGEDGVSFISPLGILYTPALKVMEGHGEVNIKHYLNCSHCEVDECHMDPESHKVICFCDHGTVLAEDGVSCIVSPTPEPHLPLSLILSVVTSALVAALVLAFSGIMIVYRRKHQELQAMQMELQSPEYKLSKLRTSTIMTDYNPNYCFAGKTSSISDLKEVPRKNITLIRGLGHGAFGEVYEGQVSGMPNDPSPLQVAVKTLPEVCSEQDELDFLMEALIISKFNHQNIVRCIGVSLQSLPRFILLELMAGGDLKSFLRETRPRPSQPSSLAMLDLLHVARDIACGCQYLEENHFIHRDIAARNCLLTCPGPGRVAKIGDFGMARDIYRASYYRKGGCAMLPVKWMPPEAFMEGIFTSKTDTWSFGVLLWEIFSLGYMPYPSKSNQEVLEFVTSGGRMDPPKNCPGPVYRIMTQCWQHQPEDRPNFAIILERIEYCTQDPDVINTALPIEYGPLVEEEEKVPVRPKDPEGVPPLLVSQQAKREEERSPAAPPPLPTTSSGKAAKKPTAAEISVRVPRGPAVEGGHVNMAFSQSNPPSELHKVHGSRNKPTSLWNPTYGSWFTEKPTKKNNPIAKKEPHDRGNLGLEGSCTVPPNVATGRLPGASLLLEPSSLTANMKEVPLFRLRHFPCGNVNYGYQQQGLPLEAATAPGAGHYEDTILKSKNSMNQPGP

[25] = biological target: Proto-oncogene tyrosine-protein kinase Src (Homo sapiens) (UniProt P12931); assay: Inhibition of Src activation in human Huh-7 cells assessed as decrease in Cdk2 level at 5 uM incubated for 72 hrs by Western blot analysis; format: cell-based; in short: as §3
[26] = biological target: Proto-oncogene tyrosine-protein kinase Src (Homo sapiens) (UniProt P12931); assay: Inhibition of Src activation in human Huh-7 cells assessed as decrease in cyclin E level at 5 uM incubated for 72 hrs by Western blot analysis; format: cell-based; in short: as §3
[27] = biological target: Tyrosine-protein kinase BTK (Homo sapiens) (UniProt Q06187); assay: Inhibition of human BTK at 5 uM by Kinomescan profiling analysis relative to control; in short: as §4
Tyrosine-protein kinase BTK (Homo sapiens), sequence (Q06187 whole entry): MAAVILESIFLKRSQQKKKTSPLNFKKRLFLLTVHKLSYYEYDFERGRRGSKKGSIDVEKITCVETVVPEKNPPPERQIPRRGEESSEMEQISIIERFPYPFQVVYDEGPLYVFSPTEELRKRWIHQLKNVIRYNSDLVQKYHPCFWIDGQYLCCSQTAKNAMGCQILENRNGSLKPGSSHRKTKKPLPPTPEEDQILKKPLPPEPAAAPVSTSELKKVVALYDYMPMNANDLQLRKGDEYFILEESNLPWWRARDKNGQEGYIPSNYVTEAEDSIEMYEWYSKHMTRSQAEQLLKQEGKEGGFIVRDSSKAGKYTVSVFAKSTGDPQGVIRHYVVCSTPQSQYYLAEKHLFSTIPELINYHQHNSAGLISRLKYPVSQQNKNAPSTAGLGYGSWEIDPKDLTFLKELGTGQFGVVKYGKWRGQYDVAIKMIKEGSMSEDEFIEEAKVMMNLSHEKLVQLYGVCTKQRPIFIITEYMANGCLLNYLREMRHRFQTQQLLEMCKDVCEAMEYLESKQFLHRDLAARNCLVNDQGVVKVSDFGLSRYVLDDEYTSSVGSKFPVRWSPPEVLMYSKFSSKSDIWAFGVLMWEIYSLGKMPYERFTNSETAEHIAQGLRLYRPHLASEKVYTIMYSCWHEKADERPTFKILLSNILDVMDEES

Row | inhibition [16] | SMILES | IC50 [1] [nM] | Activity [2] | Activity [3] | IC50 [4] [nM] | Activity [5] | IC50 [6] [nM] | growth inhibition (GI) [7] | IC50 [8] [nM] | IC50 [9] [nM] | IC50 [10] [nM] | IC50 [11] [nM] | IC50 [12] [nM] | IC50 [13] [nM] | IC50 [14] [nM] | IC50 [15] [nM] | IC50 [17] [nM] | IC50 [18] [nM] | Activity [19] | IC50 [20] [nM] | other results
1 | Active | Clc1ccc(N2CCN(c3ncnc4c3ncn4C3CCCC3)CC2)cc1 | 4100 | inactive | inactive | 19300 | Active | 400 | Active | 6900 | 4000 | 100 | 2000 | 600 | 2000 | 12300 | 12200 | 4000 | 1800 | Active | 10 | 
2 |  | c1ccc(Oc2ccc(-c3ncnc4c3ncn4C3CCCC3)cc2)cc1 | 2800 | inactive | inactive | 6500 | Active | 100 | Active | < 100 | 9900 | 700 | 20000 | 800 | 500 | 2500 | 65000 | 100 | 200 | Active | 2 | Activity [21]: Active; inhibition [22]: 6%
3 | Active | c1ccc(N2CCN(c3ncnc4c3ncn4C3CCCC3)CC2)cc1 | 100 | Active | Active | 4000 | Active | < 100 | Active | 2000 | 11000 | 1000 | 13000 | 2100 | 600 | 5800 | 6000 | 200 | 1200 | Active | 2400 | inhibition [23]: Active; Activity [21]: Active; inhibition [24]: 13%; inhibition [25]: Active; inhibition [26]: Active; inhibition [27]: 1.9%
